According to ChEMBL document CHEMBL1146852, “Synthesis and pharmacological characterization of novel fluorescent histamine H2-receptor ligands derived from aminopotentidine” (Bioorg Med Chem Lett, 2006):

Legend:
Format in all cases: functional
[1] = Antagonist activity at human H2R-Gsalpha fusion protein expressed in sf9 cells by GTPase assay
In short: (§1)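 Inhibition of histamine-stimulated high-affinity GTP hydrolysis in Sf9 membranes expressing hH2R-Gsα or gpH2R-Gsα fusion proteins. KB came from non-linear curve fitting. Means SD of three experiments.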

Histamine H2 receptor [2] = molecular target: T1, Histamine H2 receptor (Homo sapiens, UniProt P25021); test: Agonist activity at human H2R relative to histamine
In short: (§2)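 GTPase activity in Sf9 insect cell membranes expressing hH2R-GsαS or gpH2R-GsαS fusion proteins. Curves were fitted by non-linear regression. Means SD of three experiments.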

[3] = molecular target: Histamine H2 receptor (Cavia porcellus) (UniProt P47747); test: Agonist activity at guinea pig H2R relative to histamine; in short: as §2
[4] = Antagonist activity at guinea pig H2R-Gsalpha fusion protein expressed in sf9 cells by GTPase assay; conditions: Cavia porcellus; in short: as §1
Histamine H2 receptor [5] = molecular target: T1, Histamine H2 receptor; test: Binding affinity to human H2R expressed in sf9 cells by adenylyl cyclase assay
[6] = molecular target: Histamine H2 receptor (Cavia porcellus) (UniProt P47747); test: Binding affinity to guinea pig H2R expressed in sf9 cells by adenylyl cyclase assay
[7] = molecular target: Histamine H1 receptor (Homo sapiens) (UniProt P35367); test: Antagonist activity at human recombinant H1R expressed in sf9 cells assessed as inhibition of histamine-stimulated GTP hydrolysis
[8] = Ratio of antagonist activity at human H2R-Gsalpha fusion protein to guinea pig H2R-Gsalpha fusion protein expressed in sf9 cells
Histamine H2 receptor [9] = molecular target: Histamine H2 receptor (Cavia porcellus, UniProt P47747); test: Agonist activity at guinea pig H2R; in short: as §2
Histamine H2 receptor [10] = molecular target: T1, Histamine H2 receptor; test: Agonist activity at human H2R; in short: as §2

Histamine H2 receptor (Cavia porcellus), sequence (P47747 whole entry, the tested form may be a part): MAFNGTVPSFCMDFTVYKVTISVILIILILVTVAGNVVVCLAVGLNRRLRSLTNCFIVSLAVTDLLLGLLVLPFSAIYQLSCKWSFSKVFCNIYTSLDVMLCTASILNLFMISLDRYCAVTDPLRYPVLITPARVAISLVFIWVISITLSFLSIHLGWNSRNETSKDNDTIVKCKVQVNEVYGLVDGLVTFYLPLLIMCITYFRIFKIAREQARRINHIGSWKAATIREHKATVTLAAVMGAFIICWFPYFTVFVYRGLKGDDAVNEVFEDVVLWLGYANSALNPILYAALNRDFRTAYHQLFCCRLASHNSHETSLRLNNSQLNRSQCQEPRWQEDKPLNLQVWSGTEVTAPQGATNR
T1 sequence (P25021 whole entry, the tested form may be a part): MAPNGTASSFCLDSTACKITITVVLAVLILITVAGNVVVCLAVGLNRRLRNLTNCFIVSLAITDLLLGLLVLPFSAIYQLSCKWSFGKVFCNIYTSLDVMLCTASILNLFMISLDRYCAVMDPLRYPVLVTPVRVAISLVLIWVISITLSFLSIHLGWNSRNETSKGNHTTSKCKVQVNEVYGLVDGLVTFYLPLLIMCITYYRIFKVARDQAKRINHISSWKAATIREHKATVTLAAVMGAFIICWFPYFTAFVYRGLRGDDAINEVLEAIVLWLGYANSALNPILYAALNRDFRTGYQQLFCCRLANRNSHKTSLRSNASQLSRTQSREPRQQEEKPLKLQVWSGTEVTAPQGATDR
Histamine H1 receptor (Homo sapiens), sequence (P35367 whole entry, the tested form may be a part): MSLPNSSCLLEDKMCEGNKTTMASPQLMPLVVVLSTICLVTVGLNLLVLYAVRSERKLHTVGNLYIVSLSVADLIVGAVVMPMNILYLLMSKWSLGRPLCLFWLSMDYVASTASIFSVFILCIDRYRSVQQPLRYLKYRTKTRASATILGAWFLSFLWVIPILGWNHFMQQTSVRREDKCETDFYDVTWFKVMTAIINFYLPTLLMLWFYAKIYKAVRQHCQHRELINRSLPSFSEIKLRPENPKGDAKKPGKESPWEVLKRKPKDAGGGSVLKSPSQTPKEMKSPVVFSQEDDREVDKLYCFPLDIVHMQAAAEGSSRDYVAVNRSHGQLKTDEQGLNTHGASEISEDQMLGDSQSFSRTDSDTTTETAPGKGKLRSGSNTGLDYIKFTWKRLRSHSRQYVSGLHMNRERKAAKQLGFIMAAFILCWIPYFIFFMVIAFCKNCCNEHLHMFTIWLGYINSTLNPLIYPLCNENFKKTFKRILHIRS
Histamine H2 receptor (Cavia porcellus, UniProt P47747), sequence (P47747 whole entry): as the sequence (P47747 whole entry, the tested form may be a part) above

Row | SMILES | Efficacy (Histamine H2 receptor [2]) [%] | Efficacy [3] [%] | Activity (Histamine H2 receptor [5]; filed as partial agonist) | Activity ([6]; filed as partial agonist) | Kb [7] [nM] | EC50 (Histamine H2 receptor [9]) [nM] | EC50 (Histamine H2 receptor [10]) [nM] | Kb (Histamine H2 receptor [5]) [nM] | Kb [6] [nM] | Kb [1] [nM] | Kb [4] [nM] | Ratio [8]
1 | CC1(C)C(/C=C/C=C/C=C2/N(CCCCCC(=O)NCC/N=C(\NC#N)NCCCOc3cccc(CN4CCCCC4)c3)c3ccccc3C2(C)C)=[N+](CCCCS(=O)(=O)[O-])c2ccccc21 | 58 | 65 | Partial agonist | Partial agonist | > 30000 | – | – | – | – | 47 | 58 | 0.81
2 | CC1(C)C(=CC=CC=CC2=[N+](CCCCS(=O)(=O)[O-])c3ccccc3C2(C)C)N(CCCCCC(=O)NCCN=C(NC#N)NCCCOc2cccc(CN3CCCCC3)c2)c2ccccc21 | – | – | – | – | – | 90 | 160 | – | – | – | – | –
3 | O=C(CCCCCNC(=O)COc1ccc(/C=C/C2=[N+]3C(=Cc4ccc(-c5ccc[nH]5)n4[B-]3(F)F)C=C2)cc1)NCCCOc1cccc(CN2CCCCC2)c1 | – | – | – | – | > 30000 | – | – | – | – | 640 | 150 | 4.27
4 | N#CN/C(=N\CCNC(=O)c1ccc(N)cc1)NCCCOc1cccc(CN2CCCCC2)c1.O=C(O)C(=O)O [AMINOPOTENTIDINE OXALATE] | – | – | – | – | – | – | – | – | – | 220 | 280 | 0.79

More lines, main results first:

Row | Efficacy (Histamine H2 receptor [2]) [%] | Efficacy [3] [%] | Activity (Histamine H2 receptor [5]; filed as partial agonist) | Activity ([6]; filed as partial agonist) | Kb [7] [nM] | EC50 (Histamine H2 receptor [9]) [nM] | EC50 (Histamine H2 receptor [10]) [nM] | Kb (Histamine H2 receptor [5]) [nM] | Kb [6] [nM] | SMILES | Kb [1] [nM] | Kb [4] [nM] | Ratio [8]
5 | – | – | – | – | > 30000 | – | – | – | – | N#CN/C(=N\CCN)NCCCOc1cccc(CN2CCCCC2)c1 | 9300 | 2300 | 4.04
6 | – | – | – | – | > 30000 | – | – | 2500 | 33 | N#CN/C(=N\CCCCCCN)NCCCOc1cccc(CN2CCCCC2)c1 | 1800 | 75 | 24
7 | – | – | – | – | > 30000 | – | – | – | – | NCCCOc1cccc(CN2CCCCC2)c1 | 15000 | 6800 | 2.2
8 | – | – | – | – | > 30000 | – | – | – | – | N#CN/C(=N\CCCCCCNC(=O)CCCCCNC(=O)COc1ccc(/C=C/C2=[N+]3C(=Cc4ccc(-c5ccc[nH]5)n4[B-]3(F)F)C=C2)cc1)NCCCOc1cccc(CN2CCCCC2)c1 | 260 | 190 | 1.37
